ChEMBL document CHEMBL3804827, “Synthesis, biological evaluation and structure-activity relationship of 2-styrylquinazolones as anti-tubercular agents” (Bioorg Med Chem Lett, 2016)
In brackets after ≈: the same amount, converted by molar mass.

What was measured:
[1] = tested on: Mycobacterium tuberculosis; assay: Antimycobacterial activity against Mycobacterium tuberculosis H37Rv ATCC 27294 after 7 days by Alamar blue assay; type: functional; settings: H37Rv ATCC 27294, 168 h
[2] = Selectivity index, ratio of CC50 for African green monkey Vero cells to IC90 for Mycobacterium tuberculosis H37Rv ATCC 27294; type: toxicity, cell-based; settings: read-out: Selectivity Index
[3] = tested on: Mycobacterium tuberculosis; assay: Antimycobacterial activity against Mycobacterium tuberculosis H37Rv ATCC 27294 after 28 days by two fold serial dilution method; type: functional; settings: H37Rv ATCC 27294, 672 h
How it was run: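 M. tuberculosis H37Rv (ATCC 27294) in vitro; MIC taken as the lowest concentration in µg/mL giving 99% growth inhibition. Determined in triplicate at pH 7.4, with standard drugs (INH, R, E, Z, Cfx) run alongside.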

[4] = Selectivity index, ratio of cytotoxicity against HEK293T cells to MIC for Mycobacterium tuberculosis H37Rv ATCC 27294; type: toxicity, cell-based, HEK-293T; settings: human, read-out: Selectivity Index
How it was run: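 HEK-293T human embryonic kidney cells were exposed to 50 µg/mL and read by MTT as % inhibition. The index relates this cytotoxicity to the MIC against M. tuberculosis H37Rv ATCC 27294, defined as 99% growth inhibition.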

Staphylococcus aureus = assay: Antibacterial activity against Staphylococcus aureus NRS70 after 16 to 20 hrs by two-fold serial dilution method; type: functional

Structure (SMILES) | MIC99 [3] | selectivity ratio [4] | other results
O=c1c2ccccc2nc(/C=C/c2ccc([N+](=O)[O-])o2)n1CCCO | – | – | IC90 [1]: < 0.1 µg/mL; selectivity ratio [2]: > 150
O=c1c2ccccc2nc(/C=C/c2ccccc2)n1-c1ccccc1 | 3.12 µg/mL (≈ 9.63 µM) | > 16 | –
COc1ccc(/C=C/c2nc3ccccc3c(=O)n2-c2ccc(C)cc2)cc1 | 12.5 µg/mL (≈ 33.9 µM) | – | –
O=c1c2ccccc2nc(/C=C/c2ccc(Cl)cc2)n1-c1ccccc1 | 12.5 µg/mL (≈ 34.8 µM) | – | –
COc1ccc(/C=C/c2nc3ccccc3c(=O)n2-c2ccc(SC)cc2)cc1 | > 25 µg/mL | – | –
O=c1c2ccccc2nc(/C=C/c2ccccc2)n1-c1ccc(F)cc1 | 25 µg/mL (≈ 73 µM) | – | –
CSc1ccc(-n2c(/C=C/c3ccc(N(C)C)cc3)nc3ccccc3c2=O)cc1 | 12.5 µg/mL (≈ 30.2 µM) | – | –
CSc1ccc(-n2c(/C=C/c3ccc(F)cc3)nc3ccccc3c2=O)cc1 | 12.5 µg/mL (≈ 32.2 µM) | – | –
O=c1c2ccccc2nc(/C=C/c2ccc(F)cc2)n1-c1ccc(Cl)cc1 | 6.25 µg/mL (≈ 16.6 µM) | > 8 | –
O=c1c2ccccc2nc(/C=C/c2cccs2)n1-c1ccccc1 | 3.12 µg/mL (≈ 9.46 µM) | < 16 | –
O=c1c2ccccc2nc(/C=C/c2ccccc2)n1-c1ccc(Cl)cc1 | 12.5 µg/mL (≈ 34.8 µM) | – | –
O=c1c2ccccc2nc(/C=C/c2ccc([N+](=O)[O-])o2)n1-c1cccc(O)c1 | – | – | IC90 [1]: 1.02 µg/mL (≈ 2.72 µM); selectivity ratio [2]: > 14.7
O=c1c2ccccc2nc(/C=C/c2ccc(Cl)cc2)n1-c1ccc(Cl)cc1 | > 25 µg/mL | – | –
O=c1c2ccccc2nc(/C=C/c2c(O)cccc2O)n1-c1ccccc1 | 6.25 µg/mL (≈ 17.5 µM) | > 8 | –
O=c1c2ccccc2nc(/C=C/c2ccccc2)n1-c1ccc(Br)cc1 | 6.25 µg/mL (≈ 15.5 µM) | > 8 | –
COc1cc(/C=C/c2nc3ccccc3c(=O)n2-c2ccccc2)cc(OC)c1OC | 0.78 µg/mL (≈ 1.88 µM) | > 64 | –
Cc1ccc(-n2c(/C=C/c3ccc(F)cc3)nc3ccccc3c2=O)cc1 | > 25 µg/mL | – | –
COc1ccc(-n2c(/C=C/c3ccccc3)nc3ccccc3c2=O)cc1 | 1.56 µg/mL (≈ 4.4 µM) | > 32 | –
O=c1c2ccccc2nc(/C=C/c2ccc(Cl)cc2)n1-c1ccc(F)cc1 | 12.5 µg/mL (≈ 33.2 µM) | – | –
COc1ccc(-n2c(/C=C/c3cccs3)nc3ccccc3c2=O)cc1 | 1.56 µg/mL (≈ 4.33 µM) | > 32 | –
COc1cc(-n2c(/C=C/c3cccs3)nc3ccccc3c2=O)cc(OC)c1OC | 6.25 µg/mL (≈ 14.9 µM) | < 8 | –
COc1ccc(/C=C/c2nc3ccccc3c(=O)n2-c2ccc(OC)cc2)cc1 | 1.56 µg/mL (≈ 4.06 µM) | > 32 | –
CSc1ccc(-n2c(/C=C/c3ccc(Cl)cc3)nc3ccccc3c2=O)cc1 | 12.5 µg/mL (≈ 30.9 µM) | – | –
COc1cc(-n2c(/C=C/c3ccco3)nc3ccccc3c2=O)cc(OC)c1OC | 3.12 µg/mL (≈ 7.73 µM) | > 16 | –
CSc1ccc(/C=C/c2nc3ccccc3c(=O)n2-c2ccccc2)cc1 | 3.12 µg/mL (≈ 8.44 µM) | < 16 | –
Cc1ccc(/C=C/c2nc3ccccc3c(=O)n2-c2ccc(C)cc2)cc1 | 3.12 µg/mL (≈ 8.87 µM) | > 16 | –
COc1cc(-n2c(/C=C/c3ccccc3)nc3ccccc3c2=O)cc(OC)c1OC | 0.78 µg/mL (≈ 1.88 µM) | > 64 | –

Structure (SMILES) | MIC99 [3] | selectivity ratio [4] | other results
COc1ccc(/C=C/c2nc3ccccc3c(=O)n2-c2ccccc2)cc1 | 12.5 µg/mL (≈ 35.3 µM) | – | –
O=c1c2ccccc2nc(/C=C/c2ccc(F)cc2)n1-c1ccc(Br)cc1 | 6.25 µg/mL (≈ 14.8 µM) | – | –
COc1cc(-n2c(/C=C/c3ccc(SC)cc3)nc3ccccc3c2=O)cc(OC)c1OC | 0.4 µg/mL (≈ 0.869 µM) | > 125 | –
O=c1c2ccccc2nc(/C=C/c2ccc(F)cc2)n1-c1ccccc1 | 25 µg/mL (≈ 73 µM) | – | –
O=c1c2ccccc2nc(/C=C/c2ccc(OCc3ccccc3)cc2)n1-c1ccccc1 | 12.5 µg/mL (≈ 29 µM) | – | –
COc1ccc(-n2c(/C=C/c3ccco3)nc3ccccc3c2=O)cc1 | 6.25 µg/mL (≈ 18.1 µM) | < 8 | –
COc1cc(/C=C/c2nc3ccccc3c(=O)n2-c2ccc(SC)cc2)cc(OC)c1OC | > 25 µg/mL | – | –
N#Cc1ccc(/C=C/c2nc3ccccc3c(=O)n2-c2cccc(C(=O)O)c2)cc1 | – | – | MIC (Staphylococcus aureus): 2 µg/mL (≈ 5.08 µM)
O=c1c2ccccc2nc(/C=C/c2ccco2)n1-c1ccccc1 | 12.5 µg/mL (≈ 39.8 µM) | – | –
O=c1c2ccccc2nc(/C=C/c2ccc(F)cc2)n1-c1ccc(F)cc1 | > 25 µg/mL | – | –
COc1cc(-n2c(/C=C/c3ccc(Cl)cc3)nc3ccccc3c2=O)cc(OC)c1OC | 3.12 µg/mL (≈ 6.96 µM) | > 16 | –
O=c1c2ccccc2nc(/C=C/c2ccc(Cl)cc2)n1-c1ccc(Cc2ccccc2)cc1 | 3.12 µg/mL (≈ 6.96 µM) | – | –
COc1ccc(/C=C/c2nc3ccccc3c(=O)n2-c2cc(OC)c(OC)c(OC)c2)cc1 | 12.5 µg/mL (≈ 28.1 µM) | – | –
Cc1ccc(-n2c(/C=C/c3ccccc3)nc3ccccc3c2=O)cc1 | > 25 µg/mL | – | –
Cc1ccc(-n2c(/C=C/c3ccc(Cl)cc3)nc3ccccc3c2=O)cc1 | 25 µg/mL (≈ 67.1 µM) | – | –
Cc1ccc(/C=C/c2nc3ccccc3c(=O)n2-c2ccc(F)cc2)cc1 | 6.25 µg/mL (≈ 17.5 µM) | > 8 | –
CSc1ccc(-n2c(/C=C/c3ccc(OC(C)=O)cc3)nc3ccccc3c2=O)cc1 | 6.25 µg/mL (≈ 14.6 µM) | – | –
COc1ccc(-n2c(/C=C/c3ccc(Cl)cc3)nc3ccccc3c2=O)cc1 | 3.12 µg/mL (≈ 8.04 µM) | < 16 | –
COc1cc(-n2c(/C=C/c3ccc(F)cc3)nc3ccccc3c2=O)cc(OC)c1OC | 6.25 µg/mL (≈ 14.5 µM) | > 8 | –
CSc1ccc(-n2c(/C=C/c3ccccc3)nc3ccccc3c2=O)cc1 | 0.78 µg/mL (≈ 2.11 µM) | > 64 | –
CSc1ccc(-n2c(/C=C/c3ccco3)nc3ccccc3c2=O)cc1 | 6.25 µg/mL (≈ 17.3 µM) | > 8 | –
CSc1ccc(-n2c(/C=C/c3cccs3)nc3ccccc3c2=O)cc1 | 6.25 µg/mL (≈ 16.6 µM) | > 8 | –
CC[C@@H](CO)NCCN[C@@H](CC)CO [ETHAMBUTOL] | 1.56 µg/mL (≈ 7.64 µM) | – | –
NNC(=O)c1ccncc1 [ISONIAZID] | 0.098 µg/mL (≈ 0.715 µM) | – | –
NC(=O)c1cnccn1 [PYRAZINAMIDE] | 6.25 µg/mL (≈ 50.8 µM) | – | –
CO[C@H]1/C=C/O[C@@]2(C)Oc3c(C)c(O)c4c(O)c(c(/C=N/N5CCN(C)CC5)c(O)c4c3C2=O)NC(=O)/C(C)=C\C=C\[C@H](C)[C@H](O)[C@@H](C)[C@@H](O)[C@@H](C)[C@H](OC(C)=O)[C@@H]1C [RIFAMPIN] | 0.197 µg/mL (≈ 0.239 µM) | – | –
